# Source: PubChem (Johns Hopkins Ion Channel Center)
# Rows were chosen to be rich in hits. Some 3.5% of all compounds tested hit in one or more screens of this group.
# MrgX1 PAM = human MrgX1 positive allosteric modulation, primary screen; Q96LB2; MrgX1-HEK293, Fluo-4 calcium flux, FDSS; stronger effect = higher value; B-score at 10 µM; actives 0.63% (n = 310,000); AID 588675;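 active = plate-corrected calcium response at least 3 library SD above typical, normal starting fluorescence, not activating the receptor alone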;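 note: compound read alongside a low EC10 to EC30 dose of BAM8-22 agonist; peak minus trough fluorescence over baseline measured at the second addition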
# Target sequence (Q96LB2 whole entry, looked up): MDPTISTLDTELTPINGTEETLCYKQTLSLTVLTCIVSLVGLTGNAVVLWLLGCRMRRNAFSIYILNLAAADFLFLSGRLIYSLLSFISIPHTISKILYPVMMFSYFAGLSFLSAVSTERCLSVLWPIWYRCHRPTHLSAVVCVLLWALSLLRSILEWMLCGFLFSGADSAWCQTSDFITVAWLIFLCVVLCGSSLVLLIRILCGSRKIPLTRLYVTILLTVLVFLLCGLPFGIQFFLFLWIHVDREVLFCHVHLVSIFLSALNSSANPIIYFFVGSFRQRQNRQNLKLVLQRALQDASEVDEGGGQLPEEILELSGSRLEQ
# RGS4 inh = human RGS4 inhibition; P49798; B-score at 10 µM; HEK293 M3R/RGS4 inducible, Fluo-4 calcium flux; stronger effect = higher value; triggered by carbachol at its EC20; actives 0.45% (n = 310,000);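 active = B-score, a plate-corrected calcium signal, over three deviations above library mean, with baseline fluorescence within five deviations of library mean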;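 note: RGS4 expression induced by doxycycline in cells with stable M3 receptor; B-score is computed from the integrated fluorescence ratio over baseline after carbachol; higher B-score means a larger calcium signal and so more RGS4 inhibition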
# Target sequence (P49798 whole entry, looked up): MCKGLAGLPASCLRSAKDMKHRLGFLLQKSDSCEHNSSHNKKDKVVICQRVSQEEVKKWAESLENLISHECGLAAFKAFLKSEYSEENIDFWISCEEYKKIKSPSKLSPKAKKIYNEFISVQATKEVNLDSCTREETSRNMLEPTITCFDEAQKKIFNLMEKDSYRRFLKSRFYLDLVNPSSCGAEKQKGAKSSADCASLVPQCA
# MrgX1 agonist = agonists of human MrgX1 receptor | Q96LB2 | MrgX1-HEK293 cells, Fluo-4 calcium fluorescence, agonist mode; stronger effect = higher value | AID 588627 | actives 0.44% (n = 310,000) | B-score at 10 µM;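 active = calcium response B-score plate-corrected fluorescence ratio at least 3 library SD, with starting fluorescence B-score inside 5 SD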
#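 System: HEK293 cells stably expressing human MrgX1 receptor; Dosing: test compound in the initial addition of three; Schedule: overnight plating, then 30 min 37 °C plus 30 min room-temperature dye loading; Detection: kinetic calcium dye fluorescence, Fluo-4 NW; Controls: per-plate positive and negative controls for Z′ factor.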
# MrgX1 antagonist = human MrgX1 receptor antagonism, primary screen. Q96LB2. MRGX1-HEK293 calcium flux, Fluo-4, BAM8-22 antagonism; stronger effect = lower value. B-score at 10 µM. actives 1.3% (n = 310,000);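 active = calcium-response B-score plate-corrected more than 3 library SD below zero, starting fluorescence within 5 deviations, no agonist response on first addition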;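 note: peak minus trough fluorescence over baseline after final BAM8-22 challenge near maximal dose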
# RGS4 pot = potentiators or activators of RGS4; B-score at 10 µM; HEK293 M3R/inducible RGS4, carbachol calcium flux Fluo4; stronger effect = lower value; actives 0.92% (n = 310,000);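 active = B-score of the integrated calcium signal more than 4 SD below the library mean, with starting fluorescence not abnormally high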;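 note: negative B-score means reduced calcium response which marks RGS4 activation or potentiation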
#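 Assay system: HEK293 FlpIn-TREx cells, stable M3R, doxycycline-inducible RGS4 / Probe or stimulus: carbachol, ECmax concentration / Times: overnight RGS4 induction, 30 min dye load 37 °C, 20 min compound RT / Signal: kinetic calcium fluorescence imaging with Fluo4-AM dye, 2 µM / Measure: Agonist-evoked peak-minus-minimum fluorescence over baseline, integrated ratio, B score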
# RGS4 block valid = RGS4 inhibitor validation; shares compounds with RGS4 inh; HEK293 M3R/RGS4, carbachol calcium Fluo-4 fluorescence; carbachol added at its EC20; 0 = buffer wells, 100 = carbachol control; calcium response, % at 10 µM; actives 65% (n = 1,700); AID 492999;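 active = duplicate-averaged calcium response above the buffer-only control mean plus 5 SD of those controls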;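 note: integrated fluorescence ratio F max minus min over baseline F0; higher response in RGS4-induced cells means RGS4 inhibition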
# RGS4 uninduced = counter-screen for RGS4 inhibitors: effect in non-induced cells. actives 20% (n = 1,900). shares compounds with RGS4 inh. AID 493000. HEK293 M3R non-induced, carbachol calcium Fluo-4; submaximal (EC20) carbachol stimulus; buffer wells 0%, carbachol control wells 100%. activity (percent), % at 10 µM; call rule not given here;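 note: RGS4 induction absent so cells express M3R without RGS4; higher means more calcium signal and flags a non-specific hit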
# M3R basal Ca ctr = second counter-screen for RGS4 inhibitors: non-induced cells without carbachol. shares compounds with RGS4 inh. HEK293 M3R/RGS4 non-induced, Fluo-4 calcium, no carbachol; normalised: buffer wells 0%, carbachol wells 100%. calcium response (agonist-mode artifact), % at 10 µM. actives 22% (n = 1,900);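 active = duplicate-averaged calcium rise in uninduced cells above buffer wells' mean plus 5 SD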
# An asterisk follows results filed as active; i = inactive; x = not tested or not shown.
SMILES,MrgX1 PAM,RGS4 inh,MrgX1 agonist,MrgX1 antagonist,RGS4 pot,RGS4 block valid,RGS4 uninduced,M3R basal Ca ctr
CCCCn1c(NC(C)CC)nc2c1c(=O)[nH]c(=O)n2C (stereo not given),i,4.7*,i,i,i,9.5%*,i,i
CSC1=NC2C(N1)N(C)C(=O)N2C (stereo not given),i,i,i,i,i,x,x,x
CC(=O)N1CCc2cc(C(=O)CN3CCN(c4ccccn4)CC3)ccc21,i,i,i,i,i,x,x,x
O=[N+]([O-])c1cc(Cl)cc(/C=N/NC(=S)Nc2ccc(S(=O)(=O)N3CCOCC3)cc2)c1O,i,i,i,i,i,i,i,i
O=C(O)c1ccc(Nc2nc(-c3cc4ccccc4oc3=O)cs2)cc1O,x,15*,x,x,i,40%*,i,12%*
C=CCN(C(=O)c1csnn1)C(C(=O)NC1CCCC1)c1ccccc1F (stereo not given),i,i,i,i,i,x,x,x
Cc1[nH]c(C)c(S(=O)(=O)N2CCN(c3ccccc3F)CC2)c1C(=O)N1CCCCC1,i,i,i,i,i,x,x,x
CCOc1cc(/C=C\[N+](=O)[O-])ccc1OCC(=O)N1CCOCC1,i,28*,i,i,i,43%*,32%*,12%*
O=c1[nH]c2c(s1)C(c1ccco1)C1C3CCC(C3)C1S2 (stereo not given),i,i,i,i,i,x,x,x
COc1ccc(NC(=O)CC2S/C(=N\c3nccs3)N(C)C2=O)cc1 (stereo not given),i,i,i,i,i,x,x,x
O=C1Cc2ccccc2N1c1ccccc1,i,i,i,i,i,x,x,x
COC(=O)CCC(=O)NNC(=O)c1ccc([N+](=O)[O-])cc1,i,i,i,i,i,x,x,x
CCn1c(SCC(=O)NC2CCCCC2)nc2ccccc2c1=O,i,i,i,i,i,x,x,x
Cc1cc(C)n(-c2ccc(C(=O)OCC(=O)Nc3ccc(Cl)cc3[N+](=O)[O-])cc2)n1,i,i,i,i,i,x,x,x
OCC1(Cc2ccccc2)CCN(Cc2ccc(C(F)(F)F)cc2)CC1,i,i,i,i,i,x,x,x
CCN=C1S/C(=C\c2ccc(-c3cccc(C(=O)O)c3)o2)C(=O)N1CC,i,i,i,i,i,x,x,x
C/C(=N\Nc1ccc(C(=O)O)cc1)c1ccc(Br)cc1,i,4.7*,i,i,i,20%*,35%*,i
Cc1cc(C(=O)Nc2nc3ccc(Cl)cc3s2)nn1C,i,5*,i,i,i,10%*,i,i
COCCNC(=O)Cn1c(=O)n(C)c2ccccc21,i,i,i,i,i,x,x,x
CCS(=O)(=O)c1nc(S(=O)(=O)c2ccc(Cl)cc2)c(N2CCOCC2)s1,i,i,i,i,i,x,x,x
O=C(CN1C(=O)NC2(CCCC2)C1=O)N1CCN(c2cccc(C(F)(F)F)c2)CC1,i,i,i,i,i,x,x,x
Nc1cc(-c2ccccc2)nn1Cc1ccccc1,i,i,i,i,i,x,x,x
Cc1nnc(SCC(=O)NC2CCCCCC2)n1C(C)C,i,i,i,i,i,x,x,x
O=C(/C=C/c1ccccc1)c1ccc2c(c1)OCO2,i,i,i,i,i,x,x,x
Nc1cccc(C(=O)OCC(=O)Nc2cccc3c2C(=O)c2ccccc2C3=O)c1,i,4.9*,i,i,i,5.0%*,i,14%*
SMILES,MrgX1 PAM,RGS4 inh,MrgX1 agonist,MrgX1 antagonist,RGS4 pot,RGS4 block valid,RGS4 uninduced,M3R basal Ca ctr
O=C(NC(C(=O)N/N=C/c1cccc2ccccc12)c1n[nH]c(=O)c2ccccc12)c1ccccc1 (stereo not given),i,14*,i,i,i,24%*,30%*,i
COCCCNC(=O)C(=O)Nc1cc2c3c(c1)CCN3C(=O)CC2,i,i,i,i,i,x,x,x
CCNC(=S)N/N=C/c1sccc1C,i,i,i,i,i,x,x,x
O=C(CNc1ccc(Br)cc1)c1ccc(O)cc1,i,9.6*,i,i,i,22%*,i,i
CCOc1ccc(/C=C/[N+](=O)[O-])c2ccccc12,i,23*,42*,i,i,45%*,i,27%*
COc1c2c(cc3oc(=O)c4c5ccc(O)cc5oc4c13)OC(C)(C)CC2,i,i,i,i,i,x,x,x
Cc1cccc(NC(=S)NNC(=O)c2csc3c2CCC(C)C3)c1 (stereo not given),i,6.1*,i,i,i,16%*,i,i
CCSc1nc2c(c(=O)n(C)c(=O)n2C)n1Cc1ccc(Cl)cc1,i,i,i,i,i,x,x,x
COc1ccc(NC(=O)CC2C(=O)N(C)C(=S)N2CCc2ccccc2F)cc1 (stereo not given),i,i,i,i,i,x,x,x
O=C(CS(=O)(=O)Cc1ccccc1)Nc1nc2c(s1)CCCC2,i,i,i,i,i,x,x,x
Cc1ccc(C(=O)NC(C)C2CC3CCC2C3)c(C)c1 (stereo not given),i,i,i,i,i,x,x,x
COc1cc(-c2nnc(CSc3nnc4nc(C)cc(C)n34)o2)cc(OC)c1OC,i,i,i,i,i,x,x,x
CCc1nnc(NC(=O)c2cc(-c3cccnc3)nc3ccccc23)s1,i,i,i,i,i,x,i,i
O=C(/C=C/c1ccc(Br)cc1)c1ccco1,i,i,i,i,i,x,x,x
O=C(NCc1cccnc1)[C@@H]1CC=C[C@@H]2CCN(Cc3ccccc3)C(=O)[C@@H]21,i,i,i,i,i,x,x,x
COc1cc([N+](=O)[O-])ccc1NC(=O)Nc1cccnc1,i,i,i,i,i,x,x,x
O=C(NC(NC(=S)Nc1ccc(Cl)cc1)C(Cl)(Cl)Cl)c1ccco1 (stereo not given),i,i,i,i,i,x,x,x
